Our source for the Ratio, IC50 and inhibition values is ChEMBL document CHEMBL3351931, “Synthesis of natural-like acylphloroglucinols with anti-proliferative, anti-oxidative and tube-formation inhibitory activity” (Eur J Med Chem, 2014).

The structures appear in SMILES notation. The source made the active and inactive calls. No cut-off for these calls is given here.

A short description of data set [1]: Antioxidant activity in phosphate buffer assessed as trolox equivalents ratio at pH 7.4 after 15 mins by ORAC-fluorescein assay. The format is physicochemical. To be noted: pH 7.4, 0.25 h. A digest of the protocol:
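ORAC-FL: fluorescein probe (final 300 nM) in 75 mM phosphate buffer pH 7.4; antioxidant (test compounds 1–5 µM, five concentrations; Trolox 1–8 µM standards) preincubated with fluorescein 15 min at 37 °C. Reaction started with AAPH (final 12 mM). Fluorescence read every min for 80 min (ex 485/em 536 nm). AUC converted to Trolox equivalents; quadruplicate, ≥4 independent assays.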

Data set [2] in a line: Antiproliferative activity against human HMEC1 cells after 72 hrs. In kind it is functional, cell-based. The following applies: HMEC-1, 72 h. A digest of the protocol: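 SV-40T-transfected HMEC-1 seeded 1.5 × 10³ cells/well in ECGM with 10% FCS, supplement mix and antibiotics, 37 °C, 5% CO2. After 24 h, a reference plate was crystal-violet stained for baseline. The remaining cells were given increasing compound concentrations (DMSO stock) for 72 h, then crystal violet stained and read at 540 nm. 0.1% DMSO in ECGM served as negative control. IC50 ± SD from three independent experiments with different passages, hexaplicates per concentration.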

In data set [3] the test system is HMEC-1. Put plainly: Antiangiogenic activity in HMEC1 assessed as inhibition of tube formation at 6.25 to 50 uM after 19 hrs by matrigel assay. In kind it is functional. The following applies: Homo sapiens.
Data set [4] relates to HMEC-1. Put plainly: Antiangiogenic activity in HMEC1 assessed as inhibition of tube formation at 12.5 to 100 uM after 19 hrs by matrigel assay. The format is functional. The following applies: Homo sapiens.

For the molecule `COc1cc(O)c(CC=C(C)C)c(O)c1C(=O)/C=C/c1ccc(O)cc1` [XANTHOHUMOL], in data set [1], the Ratio is 2.3.
On to `COc1cc(C(=O)c2c(O)cc3c(c2O)CCC(C)(C)O3)cc(O)c1O`, for which the Ratio in data set [1] is given as 2.1. In data set [2], the IC50 – broadly, the concentration that inhibits the measured activity by half – worked out at 7.6 µM.
As to `CC(C)=CCC/C(C)=C/Cc1c(O)cc(O)c(C(=O)C(C)C)c1O`, the Ratio in data set [1] came to 0.8. Further, the IC50 in data set [2] was found to be 21 µM.
Take `CCC(C)C(=O)c1c(O)cc(O)c(C/C=C(\C)CCC=C(C)C)c1O` (stereo not drawn): the Ratio in data set [1] is given as 0.4. The same molecule had an IC50 in data set [2] of 11 µM. The inhibition entry in data set [3] is “Active”.
`COc1cc(C(=O)c2c(O)cc3c(c2O)CCC(C)(C)O3)cc(OC)c1OC`: 51.5 µM corresponded to half-maximal inhibition in data set [2] (IC50).
Turning to `CCC(C)C(=O)c1c(O)cc2c(c1O)CCC(C)(C)O2` (stereo not drawn), the Ratio in data set [1] stood at 1.2. Besides, in data set [2], half-maximal inhibition (IC50) required 29.3 µM.
On the same counts, the results for `CCCC(C)C(=O)c1c(O)cc(O)c(C/C=C(\C)CCC=C(C)C)c1O` (stereo not drawn) are 0.3 and 8.7 µM.
For `COc1ccc(C(=O)c2c(O)cc3c(c2O)CCC(C)(C)O3)cc1OC`, the Ratio in data set [1] was 1.3. The molecule also had an IC50 in data set [2] of 48 µM. In addition, the inhibition entry in data set [4] was “Active”.
For `COc1ccc(C(=O)c2c(O)cc3c(c2O)CCC(C)(C)O3)cc1`, the Ratio in data set [1] is reported as 1.1. This molecule also returned an IC50 in data set [2] of 43.4 µM.
As to `CCC(C)C(=O)c1c(O)cc(O)c2c1OC(C)(CCC=C(C)C)CC2` (stereo not drawn), the Ratio in data set [1] is listed as 0.3.
In the case of `CC(=O)c1c(O)cc(O)c2c1OC(C)(CCC=C(C)C)CC2` (stereo not drawn), in data set [1], the Ratio is 0.8. The same molecule registered an IC50 in data set [2] of 20.3 µM.
As for `CCC(=O)c1c(O)cc(O)c(C/C=C(\C)CCC=C(C)C)c1O`, in data set [1], the Ratio stood at 0.6. The same molecule came in with an IC50 in data set [2] of 22.4 µM.
Take `COc1cc(C(=O)c2c(O)cc3c(c2O)CCC(C)(C)O3)cc(OC)c1O`: in data set [1], the Ratio turned out to be 3. This molecule also yielded an IC50 in data set [2] of 23.9 µM.
In the same order, the values of `CC1(C)CCc2c(cc(O)c(C(=O)c3cc(O)cc(O)c3)c2O)O1` are 3 and 25.5 µM.
On to `CC(=O)c1c(O)cc(O)c(C/C=C(\C)CCC=C(C)C)c1O`, for which the Ratio in data set [1] turned out to be 1. For the same molecule, the IC50 in data set [2] turned out to be 22.5 µM.
For the molecule `CC1(C)CCc2c(cc(O)c(C(=O)c3ccc(O)cc3)c2O)O1`, the Ratio in data set [1] amounted to 6.6. This molecule also showed an IC50 in data set [2] of 53.8 µM.
In the case of `CC1(C)CCc2c(cc(O)c(C(=O)c3ccc(O)c(O)c3)c2O)O1`, the Ratio in data set [1] is recorded as 2.8. This molecule gave an IC50 in data set [2] of 0.88 µM.
